SMILES strings stand for the structures. A value given as a limit tells only on which side of the number the result lay.

The nature of experiment [1]: Reversal of multidrug resistance assessed as effect on calcein accumulation in MDR-human 2780 AD cells at 2.5 ug/ml relative to verapamil. It is filed as functional. The gist of the method:
(§1)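 Multidrug-resistant 2780AD ovarian cancer cells were incubated with calcein AM plus test compound at 0.25, 2.5 or 25 μg/mL. Cellular calcein accumulation was read by fluorescence and expressed as a percentage of the verapamil response. Values are based on triplicate determinations.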

Experiment [2] has as its system A549. As to the kind of experiment: Inhibition of induction of ICAM1 expression in human A549 cells in presence of IL1-alpha after 1 hr. The format is functional, cell-based. To be noted: A549, 1 h. The gist of the method: (§2)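 A549 cells (2 × 10⁴ cells/well) were pretreated with a range of compound concentrations for 1 h, then stimulated with IL-1α or TNF-α for 6 h. Surface ICAM-1 was detected with primary and secondary antibodies plus enzyme substrate, read as absorbance at 415 nm. Expression was taken as % of control after subtracting the unstimulated background. IC50 was derived from this, using triplicate cultures.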

Experiment [3] in a line: Growth inhibition of human WI38 cells. The format is cell-based. To be noted: WI-38. In short, it runs like this: (§3)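 Growth inhibition assayed in normal human fibroblasts WI-38, their malignant transformant VA-13, and human liver tumour HepG2 cells; IC50 reported.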
For experiment [4], the system named is A549. Description: Viability of human A549 cells by MTT assay after 24 hrs. It is filed as cell-based. To be noted: A549, 24 h. In short, it runs like this: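 A549 cells were exposed to serial compound dilutions for 24 h, and viability was measured by MTT. Viability % was taken as background-corrected absorbance relative to control. IC50 was derived from this, using triplicate cultures.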
On the technique in general: Tetrazolium assays rely on reduction of a dye to a coloured formazan, in cell work by metabolically active cells.

A short description of experiment [5]: Reversal of multidrug resistance assessed as effect on calcein accumulation in MDR-human 2780 AD cells at 25 ug/ml relative to control. It is filed as functional. In short, it runs like this: (§4)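 Multidrug-resistant human ovarian cancer 2780AD cells were loaded with calcein AM in the presence of test compound at 0.25, 2.5 or 25 μg/mL. Intracellular calcein, formed by enzymatic hydrolysis, was measured by fluorescence and expressed relative to a no-compound control. Values are means of triplicate determinations.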

A short description of experiment [6]: Reversal of multidrug resistance assessed as effect on calcein accumulation in MDR-human 2780 AD cells at 25 ug/ml relative to verapamil. It is filed as functional. In short, it runs like this:
as §1

The nature of experiment [7]: Reversal of multidrug resistance assessed as effect on calcein accumulation in MDR-human 2780 AD cells at 0.25 ug/ml relative to verapamil. It is filed as functional. In short, it runs like this: as §1
Experiment [8] relates to WI-38 VA13. As to the kind of experiment: Growth inhibition of human VA13 cells. The format is functional, cell-based. The gist of the method: as §3
A short description of experiment [9]: Reversal of multidrug resistance assessed as effect on calcein accumulation in MDR-human 2780 AD cells at 0.25 ug/ml relative to control. The format is functional. In short, it runs like this: as §4
A short description of experiment [10]: Reversal of multidrug resistance assessed as effect on calcein accumulation in MDR-human 2780 AD cells at 2.5 ug/ml relative to control. The format is functional. The gist of the method:
as §4

Experiment [11] relates to A549. As to the kind of experiment: Inhibition of induction of ICAM1 expression in human A549 cells in presence of TNFalpha after 1 hr. The format is functional, cell-based. To be noted: A549, 1 h. In short, it runs like this:
as §2

In experiment [12] the test system is HepG2. As to the kind of experiment: Growth inhibition of human HepG2 cells. It is filed as functional, cell-based. In short, it runs like this: as §3

For `CO[C@@H]1C[C@H](O[C@H]2CC[C@@]3(C)[C@@H](CC[C@@H]4[C@@H]3CC[C@]3(C)[C@@H](C5=CC(=O)OC5)[C@@H](OC(C)=O)C[C@]43O)C2)O[C@H](C)[C@@H]1O`, the Activity in [1] is recorded as 128%; in [5], 109%; in experiment [6], 82%; in experiment [7], 113%; in experiment [9], 105%; in experiment [10] it was 126%. Also, the IC50 (as a rule, the concentration needed to halve the response being measured) in experiment [2] was 21.5 µM; in [3], 23000 nM; in experiment [4] it was above 100 µM; in experiment [8] it was 720 nM; in experiment [11] it was 16.9 µM.
On to `CO[C@@H]1C[C@H](O[C@H]2CC[C@@]3(C)[C@H](CC[C@@]45O[C@@]46C[C@H]4O[C@@]4(C4=CC(=O)OC4)[C@@]6(C)CC[C@H]35)C2)O[C@H](C)[C@@H]1O`, for which the 50% inhibitory concentration (IC50) in experiment [2] is 62.1 µM; in experiment [3], 40900 nM; in experiment [4] it was above 100 µM; in experiment [11], 45.6 µM; in experiment [12] it was 74100 nM. Also, the Activity is given as 97% in experiment [5], 104% in experiment [9] and 96% in experiment [10].
Compound `CC(=O)O[C@H]1C(=O)[C@@]2(C)[C@H]([C@H](OC(=O)c3ccccc3)[C@]3(O)C[C@H](OC(=O)[C@H](O)[C@@H](NC(=O)c4ccccc4)c4ccccc4)C(C)=C1C3(C)C)[C@]1(OC(C)=O)CO[C@@H]1C[C@@H]2O` [PACLITAXEL] had a concentration for half-maximal inhibition (IC50) in [3] of 40 nM.
`CO[C@H]1C[C@H](O[C@H]2CC[C@@]3(C)[C@H](CC[C@@H]4[C@@H]3CC[C@]3(C)[C@@H](C5=CC(=O)OC5)[C@@H](OC(C)=O)C[C@]43O)C2)O[C@H](C)[C@@H]1O`: the IC50 in experiment [2] was 0.57 µM; in experiment [3], 80 nM; in experiment [4], above 1000 µM; in experiment [8], 240 nM; in experiment [12] it was 820 nM. Further, the Activity in experiment [5] is reported as 91%; in experiment [9] it was 90%; in experiment [10], 81%.
As for `CO[C@H]1C[C@H](O[C@H]2CC[C@@]3(C)[C@H](CC[C@@H]4[C@@H]3CC[C@]3(C)[C@@H](C5=CC(=O)OC5)CC[C@]43O)C2)O[C@H](C)[C@@H]1O`, the half-maximal inhibitory concentration (IC50) in [2] is 0.2 µM; in [3], below 20 nM; in experiment [4] it was above 100 µM; in [8], 800 nM; in [11], 0.16 µM; in experiment [12], 140 nM. Moreover, the results for the Activity in experiment [5], in experiment [9] and in experiment [10] were 86%, 89% and 83%, respectively.
As to `CC(=O)O[C@H]1C[C@]2(O)[C@@H]3CC[C@@H]4C[C@@H](O)CC[C@]4(C)[C@H]3CC[C@]2(C)[C@H]1C1=CC(=O)OC1`, the half-maximal inhibitory concentration (IC50) in experiment [2] was 0.52 µM; in experiment [3], 1700 nM; in experiment [4], above 100 µM; in experiment [8], 160 nM; in experiment [11], 0.36 µM; in experiment [12], 200 nM. In addition, the Activity in [5] is listed as 99%; in experiment [9], 92%; in experiment [10], 100%.
With `CO[C@@H]1C[C@H](O[C@H]2CC[C@@]3(C)[C@H](CC[C@@H]4[C@@H]3CC[C@]3(C)[C@@H](C5=CC(=O)OC5)[C@@H](OC(C)=O)C[C@]43O)C2)O[C@H](C)[C@@H]1O`, the IC50 is 0.51 µM in experiment [2]; 90 nM in experiment [3]; above 316 µM in experiment [4]; 170 nM in [8]; 0.31 µM in experiment [11]; 1500 nM in experiment [12]. The Activity in experiment [5] is reported as 75%; in experiment [9] it was 67%; in [10] it was 77%.
On to `CO[C@@H]1C[C@H](O[C@H]2CC[C@@]3(C)[C@H](CC[C@]4(O)[C@@H]3CC[C@]3(C)[C@@H](C5=CC(=O)OC5)CC[C@@]34O)C2)O[C@H](C)[C@@H]1O`, for which the IC50 in experiment [2] is 6 µM; in experiment [3], 9400 nM; in experiment [4], above 100 µM; in experiment [8], 1600 nM; in experiment [11], 5.9 µM; in experiment [12], 4700 nM. Further, the Activity was 112% in [5], 112% in experiment [9] and 107% in experiment [10].
On to `CO[C@@H]1C[C@H](O[C@H]2CC[C@@]3(C)[C@H](CC[C@@H]4[C@@H]3CC[C@]3(C)[C@@H](C5=CC(=O)OC5)CC[C@]43O)C2)O[C@H](C)[C@@H]1O`, for which the concentration for half-maximal inhibition (IC50) in [2] was 0.2 µM; in [3], 70 nM; in [4], above 316 µM; in experiment [8], 180 nM; in experiment [11], 0.48 µM; in experiment [12], 1500 nM. Also, the figures for the Activity in [5], in experiment [9] and in experiment [10] were 96%, 93% and 89%, respectively.
For `COc1cccc2c1C(=O)c1c(O)c3c(c(O)c1C2=O)C[C@@](O)(C(=O)CO)C[C@@H]3O[C@H]1C[C@H](N)[C@H](O)[C@H](C)O1` [DOXORUBICIN], the figures for the half-maximal inhibitory concentration (IC50) in [3], in [8] and in experiment [12] were 700 nM, 400 nM and 1300 nM, respectively.
For `CO[C@@H]1C[C@H](O[C@H]2CC[C@@]3(C)[C@H](CC[C@@]45O[C@@]46CC=C(C4=CC(=O)OC4)[C@@]6(C)CC[C@H]35)C2)O[C@H](C)[C@@H]1O`, the half-maximal inhibitory concentration (IC50) in experiment [2] is 133 µM; in experiment [4], above 316 µM. The Activity in [5] was 99%; in experiment [9], 88%; in experiment [10], 89%.
In the case of `CO[C@@H]1C[C@H](O[C@H]2CC[C@@]3(C)[C@H](CC[C@@]45O[C@@]46CC[C@H](C4=CC(=O)OC4)[C@@]6(C)CC[C@H]35)C2)O[C@H](C)[C@@H]1O`, the concentration for half-maximal inhibition (IC50) in [2] was 13.9 µM; in experiment [3], 33100 nM; in experiment [4] it was above 316 µM; in experiment [8], 13400 nM; in experiment [12] it was 76400 nM. Besides, the Activity in experiment [5] was 112%; in experiment [9], 92%; in experiment [10], 102%.
Consider `CO[C@H]1C[C@H](O[C@H]2CC[C@@]3(C)[C@H](CC[C@@]45O[C@@]46CC=C(C4=CC(=O)OC4)[C@@]6(C)CC[C@H]35)C2)O[C@H](C)[C@@H]1O`, for which the IC50 was 69.3 µM in experiment [2]; 16300 nM in experiment [3]; above 100 µM in experiment [4]; 85700 nM in [8]; 55.4 µM in experiment [11]; 81400 nM in experiment [12]. The Activity is 102% in experiment [5], 99% in experiment [9] and 100% in experiment [10].
With `C[C@]12CC[C@H](O)C[C@H]1CC[C@@H]1[C@@H]2CC[C@]2(C)[C@@H](C3=CC(=O)OC3)CC[C@]12O` [DIGITOXIGENIN], the IC50 in [2] is 0.62 µM; in experiment [3] it was 11800 nM; in experiment [4], above 316 µM; in experiment [8], 1900 nM; in experiment [12], 18000 nM. Moreover, the values for the Activity in experiment [5], in experiment [9] and in experiment [10] were 66%, 86% and 74%, respectively.

These data come from ChEMBL document CHEMBL1146214, “Bioactive cardenolides from the stems and twigs of Nerium oleander” (J Nat Prod, 2007).
